According to ChEMBL document CHEMBL3132745, “Synthesis and Antimicrobial Activities of His(2-aryl)-Arg and Trp-His(2-aryl) Classes of Dipeptidomimetics” (Medchemcomm, 2014):
Values after ≈ are worked out from the molar mass of the structure shown. Active and inactive are the calls of the source.

Key:
Staphylococcus aureus [1] = test: Antibacterial activity against methicillin-resistant Staphylococcus aureus ATCC 33591 assessed as growth inhibition after 16-20 hrs by CLSI method; type: functional, organism-based
[2] = Selectivity index, ratio of cytotoxicity against human KB cells to IC50 for Cryptococcus neoformans ATCC 90113; type: toxicity, cell-based; conditions: read-out: Selectivity Index
[3] = Selectivity index, ratio of cytotoxicity against human SK-MEL cells to IC50 for Cryptococcus neoformans ATCC 90113; type: toxicity, cell-based; conditions: read-out: Selectivity Index
Pichia kudriavzevii = test: Antifungal activity against Candida krusei assessed as growth inhibition; type: functional, organism-based
Candida albicans = test: Antifungal activity against Candida albicans assessed as growth inhibition; type: functional, organism-based
KB = test: Cytotoxicity against human KB cells assessed as cell viability after 48 hrs by neutral red uptake assay; type: cell-based
Outline: (§1)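 Neutral red uptake assay on human cancer lines (SK-MEL, KB, BT-549, SK-OV-3) and noncancerous mammalian cells (VERO, LLC-PK1). Highest tested concentration was 10 µg/mL.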

SK-OV-3 = test: Cytotoxicity against human SKOV3 cells assessed as cell viability after 48 hrs by neutral red uptake assay; type: cell-based; conditions: sk-ov-3, 48 h; outline: as §1
Vero = test: Cytotoxicity against african green monkey Vero cells assessed as cell viability after 48 hrs by neutral red uptake assay; type: cell-based; conditions: chlorocebus sabaeus; outline: as §1
LLC-PK1 = test: Cytotoxicity against pig LLC-PK1 cells assessed as cell viability after 48 hrs by neutral red uptake assay; type: cell-based, Sus scrofa; conditions: llc-pk1, 48 h; outline: as §1
Cryptococcus neoformans = test: Antifungal activity against Cryptococcus neoformans ATCC 90113 assessed as growth inhibition after 70-74 hrs by CLSI method; type: functional, organism-based; conditions: Cryptococcus neoformans, ATCC 90113; for IC50: read-out: IC50
[4] = Selectivity index, ratio of cytotoxicity against human BT549 cells to IC50 for Cryptococcus neoformans ATCC 90113; type: toxicity, cell-based, BT-549; conditions: read-out: Selectivity Index
[5] = Selectivity index, ratio of cytotoxicity against human SKOV3 cells to IC50 for Cryptococcus neoformans ATCC 90113; type: toxicity, cell-based, SK-OV-3; conditions: read-out: Selectivity Index
Aspergillus fumigatus = test: Antifungal activity against Aspergillus fumigatus assessed as growth inhibition; type: functional, organism-based
[6] = Selectivity index, ratio of cytotoxicity against african green monkey Vero cells to IC50 for Cryptococcus neoformans ATCC 90113; type: toxicity, cell-based; conditions: read-out: Selectivity Index
[7] = Selectivity index, ratio of cytotoxicity against pig LLC-PK1 cells to IC50 for Cryptococcus neoformans ATCC 90113; type: toxicity, cell-based; conditions: read-out: Selectivity Index
SK-MEL = test: Cytotoxicity against human SK-MEL cells assessed as cell viability after 48 hrs by neutral red uptake assay; type: cell-based; outline: as §1
Nakaseomyces glabratus = test: Antifungal activity against Candida glabrata assessed as growth inhibition; type: functional, organism-based
Staphylococcus aureus [8] = test: Antibacterial activity against Staphylococcus aureus ATCC 29213 assessed as growth inhibition after 16-20 hrs by CLSI method; type: functional, organism-based
BT-549 = test: Cytotoxicity against human BT549 cells assessed as cell viability after 48 hrs by neutral red uptake assay; type: cell-based; conditions: bt-549, 48 h; outline: as §1
Escherichia coli = test: Antibacterial activity against Escherichia coli ATCC 35218 assessed as growth inhibition after 16-20 hrs by CLSI method; type: functional, organism-based

Row | SMILES | selectivity ratio [2] | selectivity ratio [3] | growth inhibition (GI) (Pichia kudriavzevii) | growth inhibition (GI) (Candida albicans) | Activity (KB) [µg/mL] | Activity (SK-OV-3) [µg/mL] | Activity (Vero) [µg/mL] | Activity (LLC-PK1) [µg/mL] | MFC (Cryptococcus neoformans) [µg/mL] | MIC (Cryptococcus neoformans) [µg/mL] | IC50 (Cryptococcus neoformans) [µg/mL] | selectivity ratio [4] | selectivity ratio [5] | growth inhibition (GI) (Aspergillus fumigatus) | selectivity ratio [6] | selectivity ratio [7] | Activity (SK-MEL) [µg/mL] | growth inhibition (GI) (Nakaseomyces glabratus) | Activity (BT-549) [µg/mL] | growth inhibition (GI) (Escherichia coli) | further results
1 | CC(C)(C)OC(=O)N[C@@H](Cc1c[nH]c(-c2cccc3ccccc23)n1)C(=O)N[C@@H](CCCNC(=N)N)C(=O)NCc1ccccc1 | > 3.6 | > 3.6 | inactive | inactive | > 10 | > 10 | > 10 | > 10 | 5 (≈ 7.98 µM) | 5 (≈ 7.98 µM) | 2.79 (≈ 4.45 µM) | > 3.6 | > 3.6 | inactive | > 3.6 | > 3.6 | > 10 | inactive | > 10 | inactive | MBC (Staphylococcus aureus [1]): inactive; MIC (Staphylococcus aureus [1]; Staphylococcus aureus, ATCC 33591): 20 µg/mL (≈ 31.9 µM); IC50 (Staphylococcus aureus [1]; Staphylococcus aureus, ATCC 33591, read-out: IC50): 13.2 µg/mL (≈ 21.1 µM); IC50 (Staphylococcus aureus [8]): 16.4 µg/mL (≈ 26.1 µM)
2 | COc1ccc(-c2nc(C[C@H](NC(=O)OC(C)(C)C)C(=O)N[C@@H](CCCNC(=N)N)C(=O)NCc3ccccc3)c[nH]2)cc1 | > 1.7 | > 1.7 | inactive | inactive | > 10 | > 10 | > 10 | > 10 | 10 (≈ 16.5 µM) | 10 (≈ 16.5 µM) | 5.77 (≈ 9.51 µM) | > 1.7 | > 1.7 | inactive | > 1.7 | > 1.7 | > 10 | inactive | > 10 | inactive | –
3 | COC(=O)[C@H](CCCNC(=N)N)NC(=O)[C@@H](N)Cc1c[nH]c(-c2ccc(-c3ccccc3)cc2)n1 | > 1.8 | > 1.8 | inactive | inactive | > 10 | > 10 | > 10 | > 10 | 10 (≈ 20.9 µM) | 10 (≈ 20.9 µM) | 5.49 (≈ 11.5 µM) | > 1.8 | > 1.8 | inactive | > 1.8 | > 1.8 | > 10 | inactive | > 10 | inactive | –
4 | N=C(N)NCCC[C@H](NC(=O)[C@@H](N)Cc1c[nH]c(-c2ccccc2)n1)C(=O)NCc1ccccc1 | > 8.2 | > 8.2 | inactive | inactive | > 10 | > 10 | > 10 | > 10 | 2.5 (≈ 5.25 µM) | 2.5 (≈ 5.25 µM) | 1.22 (≈ 2.56 µM) | > 8.2 | > 8.2 | inactive | > 8.2 | > 8.2 | > 10 | inactive | > 10 | inactive | –
